Measurements as given in the M2OR odorant receptor database.

What was measured:
Details in all cases: stereoisomer not certain
UniProt Q8VGU3 = target: T1, UniProt Q8VGU3
T1 sequence (whole entry): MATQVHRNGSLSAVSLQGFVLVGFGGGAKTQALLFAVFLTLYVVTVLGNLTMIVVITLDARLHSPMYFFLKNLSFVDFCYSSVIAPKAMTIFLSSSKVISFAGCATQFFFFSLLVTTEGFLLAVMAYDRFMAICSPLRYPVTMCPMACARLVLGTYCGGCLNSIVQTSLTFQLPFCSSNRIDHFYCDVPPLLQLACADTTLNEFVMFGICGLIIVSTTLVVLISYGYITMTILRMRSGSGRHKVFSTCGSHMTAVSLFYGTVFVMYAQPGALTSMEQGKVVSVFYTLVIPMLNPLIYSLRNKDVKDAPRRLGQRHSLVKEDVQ
How it was run: (§1)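 Assay methods differ from source to source, frequently being transient luciferase assays in mammalian cell lines. For each receptor–molecule pair, the label responsive (active) applies when the original authors judged the measured signal statistically different from baseline, and non-responsive (inactive) applies otherwise.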

UniProt Q8VGV7 = target: T2, UniProt Q8VGV7
T2 sequence (whole entry): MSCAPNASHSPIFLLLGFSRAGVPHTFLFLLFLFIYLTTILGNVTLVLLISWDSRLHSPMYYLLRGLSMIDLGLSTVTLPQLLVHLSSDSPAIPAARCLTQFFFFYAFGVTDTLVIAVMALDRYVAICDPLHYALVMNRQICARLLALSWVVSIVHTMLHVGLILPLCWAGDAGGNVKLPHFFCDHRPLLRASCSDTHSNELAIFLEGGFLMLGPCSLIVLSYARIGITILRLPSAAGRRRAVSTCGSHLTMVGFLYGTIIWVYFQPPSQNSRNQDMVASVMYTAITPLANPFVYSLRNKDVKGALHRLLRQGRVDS
How it was run: as §1

UniProt Q8VGX3 = target: T3, UniProt Q8VGX3
T3 sequence (whole entry): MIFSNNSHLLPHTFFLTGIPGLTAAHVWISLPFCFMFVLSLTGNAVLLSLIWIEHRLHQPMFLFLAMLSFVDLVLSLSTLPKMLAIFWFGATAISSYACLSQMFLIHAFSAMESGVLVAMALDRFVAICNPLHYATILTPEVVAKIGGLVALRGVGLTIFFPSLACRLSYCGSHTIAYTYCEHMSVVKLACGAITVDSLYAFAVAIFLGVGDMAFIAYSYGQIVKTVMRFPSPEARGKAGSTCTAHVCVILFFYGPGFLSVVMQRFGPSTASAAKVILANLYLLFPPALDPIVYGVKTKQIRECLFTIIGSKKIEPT
How it was run: as §1

UniProt Q8VGX5 = target: T4, UniProt Q8VGX5
T4 sequence (whole entry): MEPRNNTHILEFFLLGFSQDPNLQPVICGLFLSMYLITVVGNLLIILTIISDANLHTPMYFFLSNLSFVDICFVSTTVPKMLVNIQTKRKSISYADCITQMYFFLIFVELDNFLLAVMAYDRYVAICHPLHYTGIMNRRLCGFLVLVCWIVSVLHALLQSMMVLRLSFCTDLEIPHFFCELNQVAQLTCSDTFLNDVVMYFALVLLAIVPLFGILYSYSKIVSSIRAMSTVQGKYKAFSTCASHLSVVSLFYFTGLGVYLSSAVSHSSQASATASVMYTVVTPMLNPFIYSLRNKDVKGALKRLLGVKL
How it was run: as §1

UniProt Q8VGM2 = target: T5, UniProt Q8VGM2
T5 sequence (whole entry): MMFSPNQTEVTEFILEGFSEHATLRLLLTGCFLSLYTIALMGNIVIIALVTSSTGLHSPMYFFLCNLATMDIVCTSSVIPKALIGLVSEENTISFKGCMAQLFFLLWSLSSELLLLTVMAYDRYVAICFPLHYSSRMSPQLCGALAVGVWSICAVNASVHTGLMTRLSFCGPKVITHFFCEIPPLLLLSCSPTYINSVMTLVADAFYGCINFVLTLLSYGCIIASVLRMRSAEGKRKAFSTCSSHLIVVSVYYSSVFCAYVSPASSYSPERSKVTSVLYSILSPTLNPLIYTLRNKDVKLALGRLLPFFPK
How it was run: as §1

UniProt Q8VGP6 = target: T6, UniProt Q8VGP6
T6 sequence (whole entry): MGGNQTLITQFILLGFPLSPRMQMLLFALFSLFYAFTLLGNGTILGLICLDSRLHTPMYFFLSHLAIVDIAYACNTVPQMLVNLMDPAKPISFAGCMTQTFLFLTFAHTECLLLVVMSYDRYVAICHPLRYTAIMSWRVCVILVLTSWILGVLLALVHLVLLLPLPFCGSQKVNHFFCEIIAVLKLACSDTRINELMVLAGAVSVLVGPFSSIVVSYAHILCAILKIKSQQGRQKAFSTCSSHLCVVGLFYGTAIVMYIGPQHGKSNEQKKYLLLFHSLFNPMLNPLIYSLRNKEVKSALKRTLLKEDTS
How it was run: as §1

UniProt Q8VGQ3 = target: T7, UniProt Q8VGQ3
T7 sequence (whole entry): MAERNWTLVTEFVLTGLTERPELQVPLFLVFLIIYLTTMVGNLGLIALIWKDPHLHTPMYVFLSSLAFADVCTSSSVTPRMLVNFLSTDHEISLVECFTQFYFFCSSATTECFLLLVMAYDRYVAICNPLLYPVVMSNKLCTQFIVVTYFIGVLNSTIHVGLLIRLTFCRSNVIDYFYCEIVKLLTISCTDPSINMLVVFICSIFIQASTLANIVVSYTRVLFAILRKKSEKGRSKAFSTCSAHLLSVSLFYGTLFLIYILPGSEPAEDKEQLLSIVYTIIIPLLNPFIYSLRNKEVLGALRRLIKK
How it was run: as §1

UniProt Q8VGT4 = target: T8, UniProt Q8VGT4
T8 sequence (whole entry): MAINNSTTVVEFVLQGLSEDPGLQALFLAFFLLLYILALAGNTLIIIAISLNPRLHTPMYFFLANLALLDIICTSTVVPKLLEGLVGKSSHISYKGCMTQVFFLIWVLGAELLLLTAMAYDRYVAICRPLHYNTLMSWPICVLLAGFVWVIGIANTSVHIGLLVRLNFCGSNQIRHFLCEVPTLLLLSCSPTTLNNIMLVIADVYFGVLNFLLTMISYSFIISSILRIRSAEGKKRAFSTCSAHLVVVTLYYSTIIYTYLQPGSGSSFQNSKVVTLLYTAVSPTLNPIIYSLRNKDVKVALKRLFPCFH
How it was run: as §1

UniProt Q8VGV1 = target: T9, UniProt Q8VGV1
T9 sequence (whole entry): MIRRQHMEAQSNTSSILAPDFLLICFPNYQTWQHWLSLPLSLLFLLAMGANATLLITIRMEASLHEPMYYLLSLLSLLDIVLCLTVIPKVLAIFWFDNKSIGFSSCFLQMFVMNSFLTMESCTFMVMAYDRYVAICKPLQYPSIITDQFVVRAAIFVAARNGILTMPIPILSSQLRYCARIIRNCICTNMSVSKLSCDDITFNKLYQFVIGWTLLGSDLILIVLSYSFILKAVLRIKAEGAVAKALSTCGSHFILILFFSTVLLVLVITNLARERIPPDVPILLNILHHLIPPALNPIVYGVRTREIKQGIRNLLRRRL
How it was run: as §1

UniProt Q8VGW5 = target: T10, UniProt Q8VGW5
T10 sequence (whole entry): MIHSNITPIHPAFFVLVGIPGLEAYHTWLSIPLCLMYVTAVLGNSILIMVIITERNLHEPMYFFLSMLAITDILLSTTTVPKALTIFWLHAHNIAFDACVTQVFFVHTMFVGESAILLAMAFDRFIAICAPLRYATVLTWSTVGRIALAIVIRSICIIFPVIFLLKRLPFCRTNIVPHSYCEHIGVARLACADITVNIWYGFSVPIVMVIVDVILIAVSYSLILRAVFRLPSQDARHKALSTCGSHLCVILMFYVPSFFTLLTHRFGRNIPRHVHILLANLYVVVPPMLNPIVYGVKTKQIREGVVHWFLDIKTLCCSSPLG
How it was run: as §1

Measured: odorant receptor agonist call

CC(=O)OCCc1ccccc1
active: UniProt Q8VGV7
inactive: UniProt Q8VGU3 | UniProt Q8VGX3 | UniProt Q8VGX5

CCCCCCCC(=O)[O-].[H+]
inactive: UniProt Q8VGM2 | UniProt Q8VGP6 | UniProt Q8VGQ3 | UniProt Q8VGT4 | UniProt Q8VGW5 | UniProt Q8VGX5
active: UniProt Q8VGV1

C=C(CC)CCCC(C)(C)O
inactive: UniProt Q8VGU3 | UniProt Q8VGV7 | UniProt Q8VGX3 | UniProt Q8VGX5

c1ccc2ncccc2c1
active: UniProt Q8VGX5
inactive: UniProt Q8VGU3 | UniProt Q8VGV7 | UniProt Q8VGX3

O=C(OCc1ccccc1)c1ccccc1O
inactive: UniProt Q8VGU3 | UniProt Q8VGV7 | UniProt Q8VGX3 | UniProt Q8VGX5

CCC=CCCCCC=O
inactive: UniProt Q8VGU3 | UniProt Q8VGV7 | UniProt Q8VGX3 | UniProt Q8VGX5

CC(=O)C=CC1=C(C)CCCC1(C)C
active: UniProt Q8VGX5
inactive: UniProt Q8VGU3 | UniProt Q8VGV7 | UniProt Q8VGX3

CSSCc1ccco1
inactive: UniProt Q8VGU3 | UniProt Q8VGV7 | UniProt Q8VGX3 | UniProt Q8VGX5

C=C(C)C1CCC2(C)OC2C1 (configuration not stated)
inactive: UniProt Q8VGU3 | UniProt Q8VGV7 | UniProt Q8VGX3 | UniProt Q8VGX5

CCC(C)c1nccnc1OC (configuration not stated)
active: UniProt Q8VGX5
inactive: UniProt Q8VGU3 | UniProt Q8VGV7 | UniProt Q8VGX3

C=C(C)C1CC=C(C)CC1 (configuration not stated)
inactive: UniProt Q8VGU3 | UniProt Q8VGV7 | UniProt Q8VGX5
active: UniProt Q8VGX3

CCc1ccc(O)cc1
inactive: UniProt Q8VGU3 | UniProt Q8VGV7 | UniProt Q8VGX3 | UniProt Q8VGX5

CCCCCCCOC(=O)C(C)C
inactive: UniProt Q8VGU3 | UniProt Q8VGV7 | UniProt Q8VGX3 | UniProt Q8VGX5

COc1cnccn1
inactive: UniProt Q8VGU3 | UniProt Q8VGV7 | UniProt Q8VGX3 | UniProt Q8VGX5

CCCCCOC(=O)CCC
inactive: UniProt Q8VGU3 | UniProt Q8VGV7 | UniProt Q8VGX3 | UniProt Q8VGX5

COc1nccnc1C
inactive: UniProt Q8VGU3 | UniProt Q8VGV7 | UniProt Q8VGX3 | UniProt Q8VGX5

Cc1ccc(C(C)C)cc1
inactive: UniProt Q8VGU3 | UniProt Q8VGV7 | UniProt Q8VGX3 | UniProt Q8VGX5

CC(=O)OC1(C)CCC23CC1C(C)(C)C2CCC3C (configuration not stated)
active: UniProt Q8VGU3
inactive: UniProt Q8VGV7 | UniProt Q8VGX3 | UniProt Q8VGX5

CNc1ccccc1C(=O)OC
inactive: UniProt Q8VGU3 | UniProt Q8VGV7 | UniProt Q8VGX3
active: UniProt Q8VGX5

CC1CC=CCCCCCCCCCC(=O)C1 (configuration not stated)
inactive: UniProt Q8VGU3 | UniProt Q8VGV7 | UniProt Q8VGX3 | UniProt Q8VGX5

Cc1ccccc1OC(=O)C(C)C
inactive: UniProt Q8VGU3 | UniProt Q8VGV7 | UniProt Q8VGX3 | UniProt Q8VGX5

CC1(C)CC(=O)CC(=O)C1
inactive: UniProt Q8VGU3 | UniProt Q8VGV7 | UniProt Q8VGX3 | UniProt Q8VGX5

Cc1ccc2c(c1)OCC(=O)CO2
inactive: UniProt Q8VGU3 | UniProt Q8VGV7 | UniProt Q8VGX3 | UniProt Q8VGX5

OCCc1ccccc1
active: UniProt Q8VGX5
inactive: UniProt Q8VGU3 | UniProt Q8VGV7 | UniProt Q8VGX3

CC=Cc1ccc(OC)cc1
inactive: UniProt Q8VGU3 | UniProt Q8VGV7 | UniProt Q8VGX3 | UniProt Q8VGX5

CCN(CC)CC
inactive: UniProt Q8VGU3 | UniProt Q8VGV7 | UniProt Q8VGX3 | UniProt Q8VGX5

CCCCCC(C)O (configuration not stated)
inactive: UniProt Q8VGU3 | UniProt Q8VGV7 | UniProt Q8VGX3 | UniProt Q8VGX5

CC(C)=CCCC(C)=CCOC(=O)C(C)C
inactive: UniProt Q8VGU3 | UniProt Q8VGV7 | UniProt Q8VGX3
active: UniProt Q8VGX5

CCCCCCCCCCOC(C)=O
inactive: UniProt Q8VGU3 | UniProt Q8VGV7 | UniProt Q8VGX3 | UniProt Q8VGX5

CCc1nccnc1CC
inactive: UniProt Q8VGU3 | UniProt Q8VGV7 | UniProt Q8VGX3 | UniProt Q8VGX5

C1CCOC1
inactive: UniProt Q8VGU3 | UniProt Q8VGV7 | UniProt Q8VGX3 | UniProt Q8VGX5

CCc1ncc(C)nc1CC
inactive: UniProt Q8VGU3 | UniProt Q8VGV7 | UniProt Q8VGX3 | UniProt Q8VGX5

C1CCOCC1
inactive: UniProt Q8VGU3 | UniProt Q8VGV7 | UniProt Q8VGX3 | UniProt Q8VGX5

CCCCCCC(C)O (configuration not stated)
inactive: UniProt Q8VGU3 | UniProt Q8VGV7 | UniProt Q8VGX3 | UniProt Q8VGX5

CC1CCC(C(C)C)C(=O)C1 (configuration not stated)
inactive: UniProt Q8VGU3 | UniProt Q8VGV7 | UniProt Q8VGX3 | UniProt Q8VGX5

C=CC(=C)CCC=C(C)C
inactive: UniProt Q8VGU3 | UniProt Q8VGV7 | UniProt Q8VGX3 | UniProt Q8VGX5

C=C(C)C1CCC(C)C(O)C1 (configuration not stated)
active: UniProt Q8VGX5
inactive: UniProt Q8VGU3 | UniProt Q8VGV7 | UniProt Q8VGX3

CCCCOC(=O)CCC
inactive: UniProt Q8VGW5
